Experiments:
Cannabinoid receptor 1 [1] = target: T1, Cannabinoid receptor 1 (Homo sapiens, UniProt P21554); assay: Agonist activity at human CB1 receptor expressed in CHO-RD-HGA16 cells at 10 uM after 15 mins by FLIPR assay relative to CP55940; assay type: cell-based
How it was run: (§1)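 Stably transfected CHO-RD-HGA16 cells (human CB1, or CB2 for line 2) seeded the day before (CB1 25,000, CB2 30,000 cells/well), cultured overnight at 37°C, 5% CO2. Loaded 45 min at 37°C with Calcium 5 dye in HBSS/20 mM HEPES/2.5 mM probenecid, pH 7.4.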

[2] = target: Cannabinoid receptor 2 (Homo sapiens) (UniProt P34972); assay: Agonist activity at human CB2 receptor expressed in CHO-RD-HGA16 cells at 10 uM after 15 mins by FLIPR assay relative to CP55940; assay type: cell-based; how it was run: as §1
Cannabinoid receptor 2 (Homo sapiens), sequence (P34972 whole entry): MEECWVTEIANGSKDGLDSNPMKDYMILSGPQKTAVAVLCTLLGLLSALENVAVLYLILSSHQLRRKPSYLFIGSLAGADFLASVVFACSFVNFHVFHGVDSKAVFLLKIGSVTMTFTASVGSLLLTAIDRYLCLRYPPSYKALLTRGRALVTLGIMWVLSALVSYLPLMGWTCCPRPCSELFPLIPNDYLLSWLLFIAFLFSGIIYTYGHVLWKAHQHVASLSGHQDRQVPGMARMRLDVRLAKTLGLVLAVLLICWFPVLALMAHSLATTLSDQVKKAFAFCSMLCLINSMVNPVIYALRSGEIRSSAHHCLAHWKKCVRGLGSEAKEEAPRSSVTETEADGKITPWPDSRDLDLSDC

[3] = target: Cannabinoid receptor 2 (Homo sapiens) (UniProt P34972); assay: Antagonist activity at human CB2 receptor expressed in CHO-RD-HGA16 cells assessed as inhibition of CP55940-induced calcium mobilization at 10 uM incubated for 15 mins prior to CP55940 addition by FLIPR assay; assay type: functional, cell-based
Cannabinoid receptor 1 [4] = target: T1, Cannabinoid receptor 1; assay: Antagonist activity at human CB1 receptor expressed in CHO-RD-HGA16 cells assessed as inhibition of CP55940-induced calcium mobilization incubated for 15 mins prior to CP55940 addition by FLIPR assay; assay type: functional, cell-based
Cannabinoid receptor 1 [5] = target: T1, Cannabinoid receptor 1; assay: Allosteric modulation of human CB1 receptor expressed in CHO-RD-HGA16 cells assessed as reduction of CP55940 Emax by calcium mobilization assay; assay type: functional, cell-based
How it was run: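 CB1-expressing CHO-RD-HGA16 cells seeded at 25,000/well the previous day and loaded with Calcium 5 dye for 45 min at 37°C (HBSS, 20 mM HEPES, 2.5 mM probenecid, pH 7.4). Pretreated 15 min at 37°C with a single concentration of test compound, then serial dilutions of CP55,940 added on FLIPR Tetra. Fluorescence plotted against agonist concentration.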

T1 sequence (P21554 whole entry): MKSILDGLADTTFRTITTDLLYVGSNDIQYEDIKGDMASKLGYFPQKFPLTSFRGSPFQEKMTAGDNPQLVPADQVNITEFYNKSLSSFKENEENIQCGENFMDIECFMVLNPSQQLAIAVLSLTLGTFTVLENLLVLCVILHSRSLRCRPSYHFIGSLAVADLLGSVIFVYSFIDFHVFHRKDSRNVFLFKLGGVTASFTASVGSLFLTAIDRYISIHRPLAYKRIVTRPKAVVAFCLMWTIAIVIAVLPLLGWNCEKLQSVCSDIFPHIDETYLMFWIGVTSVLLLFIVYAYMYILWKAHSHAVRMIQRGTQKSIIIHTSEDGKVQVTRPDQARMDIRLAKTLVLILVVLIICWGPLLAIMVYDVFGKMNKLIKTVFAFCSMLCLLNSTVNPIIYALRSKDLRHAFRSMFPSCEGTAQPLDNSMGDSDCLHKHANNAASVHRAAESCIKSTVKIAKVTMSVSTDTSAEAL

| SMILES | Activity (Cannabinoid receptor 1 [1]) | Activity [2] | inhibition [3] | IC50 (Cannabinoid receptor 1 [4]) | Activity (Cannabinoid receptor 1 [5]) |
| --- | --- | --- | --- | --- | --- |
| CCc1c(C(=O)NCCc2ccc(Cl)cc2)[nH]c2ccc(Cl)cc12 | < 30% | < 30% | -4.8% | 2500 nM |  |
| CCc1c(C(=O)NCCc2ccc3c(c2)OCO3)[nH]c2ccc(Cl)cc12 | < 30% | < 30% | 25.8% | 4320 nM |  |
| CCc1c(C(=O)NCCc2ccc(OC)cc2)[nH]c2ccc(Cl)cc12 | < 30% | < 30% |  | 2560 nM |  |
| CCc1c(C(=O)NCCc2cccc(OC)c2)[nH]c2ccc(Cl)cc12 | < 30% | < 30% | -6% | 2100 nM |  |
| O=C(NCCc1ccc(N2CCCCC2)cc1)c1cc2cc(Cl)ccc2[nH]1 | < 30% | < 30% | 15% | 212 nM |  |
| CCc1c(C(=O)NCCc2ccc(NC(C)=O)cc2)[nH]c2ccc(Cl)cc12 | < 30% | < 30% | -3.3% | > 10000 nM |  |
| CCc1c(C(=O)NCCc2ccc(C(C)(C)C)cc2)[nH]c2ccc(Cl)cc12 | < 30% | < 30% |  | 2430 nM |  |
| CCc1c(C(=O)NCCc2ccc(Cl)c(Cl)c2)[nH]c2ccc(Cl)cc12 | < 30% | < 30% | -3.2% | 2170 nM |  |
| CCCCCC(=O)Nc1ccc(CCNC(=O)c2[nH]c3ccc(Cl)cc3c2CC)cc1 | < 30% | < 30% | 1% | > 10000 nM |  |
| CCc1c(C(=O)NC2CCN(Cc3ccccc3)C2)[nH]c2ccc(Cl)cc12 (configuration not stated) | < 30% | < 30% | -6.2% | 4760 nM |  |
| CCc1c(C(=O)NCCc2ccccc2Cl)[nH]c2ccc(Cl)cc12 | < 30% | < 30% | 28.5% | 5810 nM |  |
| CCc1c(C(=O)NCCc2ccccc2)[nH]c2ccc(Cl)cc12 | < 30% | < 30% | -6.2% | 3150 nM |  |
| CCc1c(C(=O)N2CCN(c3ccc(Cl)cc3)CC2)[nH]c2ccc(Cl)cc12 | < 30% | < 30% |  | > 10000 nM |  |
| CCc1c(C(=O)N2CCN(c3ccccc3)CC2)[nH]c2ccc(Cl)cc12 | < 30% | < 30% |  | > 10000 nM |  |
| CCCCCCNc1ccc(CCNC(=O)c2[nH]c3ccc(Cl)cc3c2CC)cc1 | < 30% | < 30% |  | 3620 nM |  |
| CCCC(=O)Nc1ccc(CCNC(=O)c2[nH]c3ccc(Cl)cc3c2CC)cc1 | < 30% | < 30% | 43% | > 10000 nM |  |
| CCc1c(C(=O)NCCc2cccc(O)c2)[nH]c2ccc(Cl)cc12 | < 30% | < 30% | -0.1% | > 10000 nM |  |
| CCc1c(C(=O)NCCc2ccc(OC)c(O)c2)[nH]c2ccc(Cl)cc12 | < 30% | < 30% | -7% | > 10000 nM |  |
| CCc1c(C(=O)NCCc2cccc(N(C)C)c2)[nH]c2ccc(Cl)cc12 |  |  | -3.7% | > 10000 nM |  |
| CCCN(CCC)c1ccc(CCNC(=O)c2[nH]c3ccc(Cl)cc3c2CC)cc1 | < 30% | < 30% |  | 1800 nM |  |
| CCc1c(C(=O)Nc2cccc(-c3cccc(N(C)C)n3)c2)[nH]c2ccc(Cl)cc12 | < 30% | < 30% |  | > 10000 nM |  |
| CCc1c(C(=O)NCCc2ccc(N3CCCCC3)cc2)[nH]c2ccc(Cl)cc12 | < 30% | < 30% |  | 853 nM | Dose-dependent effect |
| CCc1c(C(=O)NCCc2ccc([N+](=O)[O-])cc2)[nH]c2ccc(Cl)cc12 | < 30% | < 30% | 34.8% | 5740 nM |  |

Results, then the molecule that gave them:

| Activity (Cannabinoid receptor 1 [1]) | Activity [2] | inhibition [3] | IC50 (Cannabinoid receptor 1 [4]) | Activity (Cannabinoid receptor 1 [5]) | SMILES |
| --- | --- | --- | --- | --- | --- |
| < 30% | < 30% |  | 787 nM |  | CCc1c(C(=O)NCCc2ccc(N(C)C)cc2)[nH]c2ccc(Cl)cc12 |
| < 30% | < 30% |  | 151 nM |  | CCN(CC)c1ccc(CCNC(=O)c2[nH]c3ccc(F)cc3c2C)cc1 |
| < 30% | < 30% | -8.2% | 279 nM |  | Cc1c(C(=O)NCCc2ccc(N3CCCCC3)cc2)[nH]c2ccc(F)cc12 |
| < 30% | < 30% |  | 318 nM |  | CCN(CC)c1ccc(CCNC(=O)c2cc3cc(F)ccc3[nH]2)cc1 |
| < 30% | < 30% |  | 483 nM |  | CCc1c(C(=O)NCCc2ccc(N(CC)CC)cc2)[nH]c2ccc(Cl)cc12 |
| < 30% | < 30% | 0.7% | 79 nM | Dose-dependent effect | CCN(CC)c1ccc(CCNC(=O)c2cc3cc(Cl)ccc3[nH]2)cc1 |
| < 30% | < 30% |  | 361 nM |  | CCc1c(C(=O)NCCc2ccc(N(CC)CC)cc2)[nH]c2ccc(F)cc12 |
| < 30% | < 30% |  | 205 nM | Dose-dependent effect | CCc1c(C(=O)NCCc2ccc(N(C)C)cc2)[nH]c2ccc(F)cc12 |
| < 30% | < 30% | 24.8% | 831 nM |  | CCc1c(C(=O)NCCc2cccc(Cl)c2)[nH]c2ccc(Cl)cc12 |
| < 30% | < 30% | 20.8% | 319 nM |  | O=C(NCCc1ccc(N2CCCCC2)cc1)c1cc2cc(F)ccc2[nH]1 |
| < 30% | < 30% |  | 605 nM |  | CCc1c(C(=O)NCCc2ccc(N3CCCCC3)cc2)[nH]c2ccc(F)cc12 |
